From ChEMBL document CHEMBL1806444, “Synthesis of new chalcone derivatives bearing 2,4-thiazolidinedione and benzoic acid moieties as potential anti-bacterial agents” (2011)
≈ marks a conversion by molar mass, not a printed value.

Tests used:
Assay type in all cases: functional
Staphylococcus aureus [1] = assay: Antibacterial activity against 10^5 CFU/mL Staphylococcus aureus RN4220 assessed as inhibition of bacterial growth after 24 hrs by microtiter enzyme-linked immunosorbent assay; conditions: RN4220, 24 h
Staphylococcus aureus [2] = assay: Antibacterial activity against 10^5 CFU/mL Staphylococcus aureus KCTC 503 assessed as inhibition of bacterial growth after 24 hrs by microtiter enzyme-linked immunosorbent assay; conditions: KCTC 503, 24 h
Escherichia coli [3] = assay: Antibacterial activity against 10^5 CFU/mL Escherichia coli 1356 assessed as inhibition of bacterial growth after 24 hrs by microtiter enzyme-linked immunosorbent assay; conditions: Escherichia coli, 1356, 24 h
Escherichia coli [4] = assay: Antibacterial activity against 10^5 CFU/mL Escherichia coli 1682 assessed as inhibition of bacterial growth after 24 hrs by microtiter enzyme-linked immunosorbent assay; conditions: Escherichia coli, 1682, 24 h
Staphylococcus aureus [5] = assay: Antibacterial activity against 10^5 CFU/mL methicillin-resistant Staphylococcus aureus CCARM 3167 assessed as inhibition of bacterial growth after 24 hrs by microtiter enzyme-linked immunosorbent assay; conditions: CCARM 3167, 24 h
Procedure, shortened: (§1)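 Broth microdilution MIC. Bacteria grown to mid-log phase in Mueller-Hinton broth, diluted 1000-fold, and inoculated at 10⁵ CFU/mL in MHB, 0.2 mL/well in 96-well plates. Compounds dissolved in DMSO, final DMSO not exceeding 0.05%, in serial dilutions. Oxacillin and norfloxacin served as positive controls. MIC is the lowest concentration giving complete growth inhibition after 24 h at 37 °C.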

Staphylococcus aureus [6] = assay: Antibacterial activity against 10^5 CFU/mL methicillin-resistant Staphylococcus aureus CCARM 3506 assessed as inhibition of bacterial growth after 24 hrs by microtiter enzyme-linked immunosorbent assay; conditions: CCARM 3506, 24 h; procedure, shortened: as §1
Staphylococcus aureus [7] = assay: Antibacterial activity against 10^5 CFU/mL quinolone-resistant Staphylococcus aureus CCARM 3505 assessed as inhibition of bacterial growth after 24 hrs by microtiter enzyme-linked immunosorbent assay; conditions: CCARM 3505, 24 h; procedure, shortened: as §1
Staphylococcus aureus [8] = assay: Antibacterial activity against 10^5 CFU/mL quinolone-resistant Staphylococcus aureus CCARM 3519 assessed as inhibition of bacterial growth after 24 hrs by microtiter enzyme-linked immunosorbent assay; conditions: CCARM 3519, 24 h; procedure, shortened: as §1
Staphylococcus aureus [9] = assay: Ratio of Norfloxacin MIC to compound MIC for methicillin-resistant Staphylococcus aureus CCARM 3167
Staphylococcus aureus [10] = assay: Ratio of Norfloxacin MIC to compound MIC for methicillin-resistant Staphylococcus aureus CCARM 3506
Staphylococcus aureus [11] = assay: Ratio of oxacillin MIC to compound MIC for methicillin-resistant Staphylococcus aureus CCARM 3167
Staphylococcus aureus [12] = assay: Ratio of oxacillin MIC to compound MIC for methicillin-resistant Staphylococcus aureus CCARM 3506

Compound	MIC (Staphylococcus aureus [1]) [µg/mL]	MIC (Staphylococcus aureus [2]) [µg/mL]	MIC (Escherichia coli [3]) [µg/mL]	MIC (Escherichia coli [4]) [µg/mL]	MIC (Staphylococcus aureus [5]) [µg/mL]	MIC (Staphylococcus aureus [6]) [µg/mL]	MIC (Staphylococcus aureus [7]) [µg/mL]	MIC (Staphylococcus aureus [8]) [µg/mL]	Ratio (Staphylococcus aureus [9])	Ratio (Staphylococcus aureus [10])	Ratio (Staphylococcus aureus [11])	Ratio (Staphylococcus aureus [12])
O=C(O)c1ccc(CN2C(=O)S/C(=C\c3ccc(/C=C/C(=O)c4ccccc4F)cc3)C2=O)cc1	> 64	> 64	> 64	> 64								
O=C(O)c1ccc(CN2C(=O)S/C(=C\c3ccc(/C=C/C(=O)c4ccc(F)cc4)cc3)C2=O)cc1	> 64	> 64	> 64	> 64								
O=C(O)c1ccc(CN2C(=O)S/C(=C\c3ccc(/C=C/C(=O)c4ccccc4Cl)cc3)C2=O)cc1	1 (≈ 1.98 µM)	2 (≈ 3.97 µM)	> 64	> 64	1 (≈ 1.98 µM)	1 (≈ 1.98 µM)	2 (≈ 3.97 µM)	2 (≈ 3.97 µM)				
O=C(O)c1ccc(CN2C(=O)S/C(=C\c3ccc(/C=C/C(=O)c4cccc(Cl)c4)cc3)C2=O)cc1	> 64	> 64	> 64	> 64								
O=C(O)c1ccc(CN2C(=O)S/C(=C\c3ccc(/C=C/C(=O)c4ccccc4Br)cc3)C2=O)cc1	2 (≈ 3.65 µM)	4 (≈ 7.29 µM)	> 64	> 64	1 (≈ 1.82 µM)	1 (≈ 1.82 µM)	2 (≈ 3.65 µM)	2 (≈ 3.65 µM)				
O=C(O)c1ccc(CN2C(=O)S/C(=C\c3ccc(/C=C/C(=O)c4ccc(Br)cc4)cc3)C2=O)cc1	> 64	> 64	> 64	> 64								
COc1ccccc1C(=O)/C=C/c1ccc(/C=C2\SC(=O)N(Cc3ccc(C(=O)O)cc3)C2=O)cc1	2 (≈ 4 µM)	4 (≈ 8.01 µM)	> 64	> 64	2 (≈ 4 µM)	2 (≈ 4 µM)	4 (≈ 8.01 µM)	2 (≈ 4 µM)				
COc1ccc(C(=O)/C=C/c2ccc(/C=C3\SC(=O)N(Cc4ccc(C(=O)O)cc4)C3=O)cc2)cc1	> 64	> 64	> 64	> 64								
O=C(O)c1ccc(CN2C(=O)S/C(=C\c3ccc(/C=C/C(=O)c4ccccc4O)cc3)C2=O)cc1	> 64	> 64	> 64	> 64								
O=C(O)c1ccc(CN2C(=O)S/C(=C\c3ccc(/C=C/C(=O)c4cccc(O)c4)cc3)C2=O)cc1	2 (≈ 4.12 µM)	4 (≈ 8.24 µM)	> 64	> 64	1 (≈ 2.06 µM)	1 (≈ 2.06 µM)	2 (≈ 4.12 µM)	2 (≈ 4.12 µM)				
O=C(O)c1ccc(CN2C(=O)S/C(=C\c3ccc(/C=C/C(=O)c4ccc(O)cc4)cc3)C2=O)cc1	> 64	> 64	> 64	> 64								
O=C(O)c1ccc(CN2C(=O)S/C(=C\c3ccc(/C=C/C(=O)c4ccccc4)cc3)C2=O)cc1	1 (≈ 2.13 µM)	2 (≈ 4.26 µM)	> 64	> 64	1 (≈ 2.13 µM)	0.5 (≈ 1.06 µM)	2 (≈ 4.26 µM)	2 (≈ 4.26 µM)	8	8	64	64
CCn1cc(C(=O)O)c(=O)c2cc(F)c(N3CCNCC3)cc21 [NORFLOXACIN]	2 (≈ 6.26 µM)	2 (≈ 6.26 µM)	16 (≈ 50.1 µM)	16 (≈ 50.1 µM)	8 (≈ 25.1 µM)	4 (≈ 12.5 µM)	> 64	> 64				
Cc1onc(-c2ccccc2)c1C(=O)N[C@@H]1C(=O)N2[C@@H]1SC(C)(C)[C@@H]2C(=O)O [OXACILLIN]	1 (≈ 2.49 µM)	1 (≈ 2.49 µM)	> 64	> 64	> 64	> 64	1 (≈ 2.49 µM)	1 (≈ 2.49 µM)				

Now from value to compound, other results behind:

MIC (Staphylococcus aureus [1]) [µg/mL]	MIC (Staphylococcus aureus [2]) [µg/mL]	MIC (Escherichia coli [3]) [µg/mL]	MIC (Escherichia coli [4]) [µg/mL]	Compound	MIC (Staphylococcus aureus [5]) [µg/mL]	MIC (Staphylococcus aureus [6]) [µg/mL]	MIC (Staphylococcus aureus [7]) [µg/mL]	MIC (Staphylococcus aureus [8]) [µg/mL]	Ratio (Staphylococcus aureus [9])	Ratio (Staphylococcus aureus [10])	Ratio (Staphylococcus aureus [11])	Ratio (Staphylococcus aureus [12])
> 64	> 64	> 64	> 64	O=C(O)c1ccc(CN2C(=O)S/C(=C\c3ccc(/C=C/C(=O)c4ccc(Cl)cc4Cl)cc3)C2=O)cc1								
> 64	> 64	> 64	> 64	O=C(O)c1ccc(CN2C(=O)S/C(=C\c3ccc(/C=C/C(=O)c4ccc(Cl)cc4)cc3)C2=O)cc1								
> 64	> 64	> 64	> 64	O=C(O)c1ccc(CN2C(=O)S/C(=C\c3ccc(/C=C/C(=O)c4cccc(Br)c4)cc3)C2=O)cc1								
> 64	> 64	> 64	> 64	COc1cccc(C(=O)/C=C/c2ccc(/C=C3\SC(=O)N(Cc4ccc(C(=O)O)cc4)C3=O)cc2)c1								
> 64	> 64	> 64	> 64	COC(=O)c1ccc(CN2C(=O)S/C(=C\c3ccc(/C=C/C(=O)c4ccc(O)cc4)cc3)C2=O)cc1								
> 64	> 64	> 64	> 64	COC(=O)c1ccc(CN2C(=O)S/C(=C\c3ccc(/C=C/C(=O)c4ccc(OC)cc4)cc3)C2=O)cc1								
